Experimental data taken from ChEMBL document CHEMBL1156459, “Discovery of a small molecule antagonist of the parathyroid hormone receptor by using an N-terminal parathyroid hormone peptide probe” (Proc Natl Acad Sci U S A, 2007).
Square brackets hold non-standard residues; d marks the D form. Peptide text beside a SMILES is read from it. Nle = CCCC[C@H](N)C(=O)O; Aib = CC(C)(N)C(=O)O

What was measured:
[1] = Stability in rat whole blood assessed as half life; type: ADME, tissue-based
Procedure, shortened: (§1)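 Peptide incubated at 37°C in rat plasma or rat whole blood; half-life determined.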

[2] = Effect on Ptpn16 gene expression in rat UMR106 cells after 2 hrs by real time PCR method relative to control; type: functional
Procedure, shortened: (§2)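 Confluent UMR106 cells were serum-starved (0.1% FBS, 24 h) and then given peptide in the medium for 2 h. Transcripts were quantified by TaqMan real-time RT-PCR, with relative expression levels set from a serial-dilution standard. Expression is reported as change versus untreated control.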

Rattus norvegicus = test: Increase in cAMP level in ovariectomized rat plasma after 30 mins at 1 mg/kg, sc relative to control; type: functional; conditions: route subcutaneous
[3] = Stability in rat plasma assessed as half life; type: ADME, cell-free; procedure, shortened: as §1
[4] = Effect on c-fos gene expression in rat UMR106 cells after 8 hrs by microarray analysis relative to control; type: functional
Procedure, shortened: (§3)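 Rat UMR106 cells grown to confluency in DMEM/10% FBS, then moved to 0.1% FBS medium 24 h before treatment. Peptides (100 nM) were added to the medium for 2 or 8 h. Microarray profiling covered 8,799 reporters, with changes called at P < 0.01. Values are fold-change versus untreated control.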

[5] = Increase in trabecular bone mineral density in ovariectomized rat at 0.2 mg/kg, sc; type: functional, Trabecula; conditions: route subcutaneous
[6] = Effect on Bmp3 gene expression in rat UMR106 cells after 2 hrs by real time PCR method relative to control; type: functional; procedure, shortened: as §2
[7] = Effect on Pde4b gene expression in rat UMR106 cells after 2 hrs by real time PCR method relative to control; type: functional; procedure, shortened: as §2
[8] = Stimulation of cell proliferation in neonatal CD1 mouse calivaria assessed as increase in [3H]thymidine incorporation; type: functional
[9] = Effect on Pde4b gene expression in rat UMR106 cells after 8 hrs by microarray analysis relative to control; type: functional; procedure, shortened: as §3
[10] = Effect on Crem gene expression in rat UMR106 cells after 2 hrs by microarray analysis relative to control; type: functional; procedure, shortened: as §3
[11] = Effect on Ptpn16 gene expression in rat UMR106 cells after 2 hrs by microarray analysis relative to control; type: functional; procedure, shortened: as §3
[12] = biological target: T1, Parathyroid hormone/parathyroid hormone-related peptide receptor (Homo sapiens, UniProt Q03431); test: Activity at human PTH/PTH-related peptide receptor expressed in HEK293 cells assessed as induction of luciferase activity by CRE-luciferase reporter assay; type: functional, cell-based
T1 sequence (Q03431 whole entry): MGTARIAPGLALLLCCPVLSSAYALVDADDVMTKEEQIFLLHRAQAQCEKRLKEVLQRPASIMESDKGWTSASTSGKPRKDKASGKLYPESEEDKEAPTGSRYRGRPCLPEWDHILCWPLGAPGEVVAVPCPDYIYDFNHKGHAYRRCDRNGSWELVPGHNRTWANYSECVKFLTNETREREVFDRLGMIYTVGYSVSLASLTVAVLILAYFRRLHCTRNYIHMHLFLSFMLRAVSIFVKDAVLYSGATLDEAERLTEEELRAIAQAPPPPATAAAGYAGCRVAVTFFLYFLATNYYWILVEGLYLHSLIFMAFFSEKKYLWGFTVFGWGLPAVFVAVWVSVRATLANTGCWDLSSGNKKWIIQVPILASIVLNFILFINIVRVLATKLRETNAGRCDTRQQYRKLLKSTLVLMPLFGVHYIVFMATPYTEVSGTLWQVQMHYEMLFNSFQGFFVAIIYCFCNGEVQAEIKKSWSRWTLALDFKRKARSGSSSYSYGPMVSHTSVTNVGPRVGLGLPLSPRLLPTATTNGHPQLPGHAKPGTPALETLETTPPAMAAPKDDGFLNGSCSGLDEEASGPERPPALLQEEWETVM

[13] = Effect on IL18 gene expression in rat UMR106 cells after 8 hrs by microarray analysis relative to control; type: functional; procedure, shortened: as §3
[14] = biological target: T1, Parathyroid hormone/parathyroid hormone-related peptide receptor; test: Activity at human PTH/PTH-related peptide receptor expressed in HEK293 cells assessed as induction of intracellular calcium mobilization; type: functional, cell-based
[15] = Effect on Bmp3 gene expression in rat UMR106 cells after 8 hrs by microarray analysis relative to control; type: functional; procedure, shortened: as §3
[16] = Effect on c-fos gene expression in rat UMR106 cells after 2 hrs by microarray analysis relative to control; type: functional; procedure, shortened: as §3
[17] = Effect on Pde4b gene expression in rat UMR106 cells after 2 hrs by microarray analysis relative to control; type: functional; procedure, shortened: as §3
[18] = biological target: T1, Parathyroid hormone/parathyroid hormone-related peptide receptor; test: Activity at human PTH/PTH-related peptide receptor expressed in SAOS2 cells assessed as cAMP formation; type: functional, cell-based, SAOS-2
Procedure, shortened: (§4)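 Nonconfluent cells grown at 37°C in DMEM with 10% FBS, refed 12–24 h before assay. Rinsed with warm PBS, detached with prewarmed EDTA (37°C, 5–10 min), spun at 300 × g for 5 min. Resuspended in HBSS/5 mM Hepes/0.1% BSA/0.5 mM IBMX, pH 7.4. cAMP read by AlphaScreen.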

[19] = Effect on Ptpn16 gene expression in rat UMR106 cells after 8 hrs by microarray analysis relative to control; type: functional; procedure, shortened: as §3
[20] = Decrease in collagen synthesis in neonatal CD1 mouse calivaria bone assessed as [3H]proline incorporation; type: functional
[21] = Effect on IL18 gene expression in rat UMR106 cells after 2 hrs by real time PCR method relative to control; type: functional; procedure, shortened: as §2
[22] = Effect on Pthr1 gene expression in rat UMR106 cells after 8 hrs by microarray analysis relative to control; type: functional; procedure, shortened: as §3
[23] = Effect on c-fos gene expression in rat UMR106 cells after 2 hrs by real time PCR method relative to control; type: functional; procedure, shortened: as §2
[24] = biological target: T1, Parathyroid hormone/parathyroid hormone-related peptide receptor; test: Binding affinity to PTH/PTH-related peptide receptor expressed in HKRK-B28 cells; type: cell-based
Procedure, shortened: (§5)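 Whole HKRK-B28 cells plated at 30,000/well and incubated overnight at 37°C, 5% CO2. Incubated 3 h at room temperature, washed three times, bound radioactivity counted by scintillation.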

[25] = Effect on Pthr1 gene expression in rat UMR106 cells after 2 hrs by microarray analysis relative to control; type: functional; procedure, shortened: as §3
[26] = Stimulation of osteoclast-mediated bone resorption in fetal Sprague-Dawley rat radii/ulnae assessed as [45Ca]release measured on day 5; type: functional; conditions: 120 h
Procedure, shortened: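 Fetal rat radii/ulnae prelabelled with 45Ca in utero, dissected and cultured. 45Ca released into the culture medium measured as the osteoclast-mediated resorption read-out.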

[27] = biological target: T1, Parathyroid hormone/parathyroid hormone-related peptide receptor; test: Displacement of [125I]DPC-AJ1951 from PTH/PTH-related peptide receptor expressed in HKRK-B28 cells; type: cell-based; procedure, shortened: as §5
[28] = Effect on Crem gene expression in rat UMR106 cells after 2 hrs by real time PCR method relative to control; type: functional; procedure, shortened: as §2
[29] = biological target: T1, Parathyroid hormone/parathyroid hormone-related peptide receptor; test: Displacement of [125I]DPC-AJ1951 from PTH/PTH-related peptide receptor expressed in HKRK-B28 cells in presence of SW106; type: cell-based; procedure, shortened: as §5
[30] = Effect on Pthr1 gene expression in rat UMR106 cells after 2 hrs by real time PCR method relative to control; type: functional; procedure, shortened: as §2
[31] = biological target: T2, Parathyroid hormone/parathyroid hormone-related peptide receptor (Rattus norvegicus, UniProt P25961); test: Activity at rat PTH/PTH-related peptide receptor expressed in rat UMR106 cells assessed as cAMP formation; type: functional, cell-based; procedure, shortened: as §4
T2 sequence (P25961 whole entry): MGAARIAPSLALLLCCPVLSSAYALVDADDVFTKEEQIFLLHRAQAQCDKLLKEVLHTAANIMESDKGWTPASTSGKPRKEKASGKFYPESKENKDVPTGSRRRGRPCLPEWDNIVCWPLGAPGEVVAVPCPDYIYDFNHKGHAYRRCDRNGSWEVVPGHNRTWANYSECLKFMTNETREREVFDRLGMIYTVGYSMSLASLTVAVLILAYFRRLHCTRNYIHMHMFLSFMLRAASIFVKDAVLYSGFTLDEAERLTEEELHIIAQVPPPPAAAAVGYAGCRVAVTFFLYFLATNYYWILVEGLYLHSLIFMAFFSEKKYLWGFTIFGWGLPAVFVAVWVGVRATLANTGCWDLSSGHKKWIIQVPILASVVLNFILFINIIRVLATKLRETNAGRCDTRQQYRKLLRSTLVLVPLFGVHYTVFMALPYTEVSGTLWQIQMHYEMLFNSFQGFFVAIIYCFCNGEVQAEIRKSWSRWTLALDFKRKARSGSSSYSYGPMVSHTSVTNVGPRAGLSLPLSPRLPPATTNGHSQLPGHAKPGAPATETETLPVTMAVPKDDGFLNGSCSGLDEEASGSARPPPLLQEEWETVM

## CCCC[C@H](NC(=O)[C@H](CC(C)C)NC(=O)[C@H](CCC(N)=O)NC(=O)[C@@H](NC(=O)[C@H](CCC(=O)O)NC(=O)C(C)(C)NC(=O)[C@@H](NC(=O)C(C)(C)N)C(C)C)[C@@H](C)CC)C(=O)N[C@@H](Cc1cnc[nH]1)C(=O)N[C@@H](CCC(N)=O)C(=O)N[C@@H](CCCNC(=N)N)C(=O)N[C@@H](C)C(=O)N[C@@H](CCCCN)C(=O)N[C@@H](Cc1ccc(O)cc1)C(N)=O (H-[Aib]V[Aib]EIQL[Nle]HQRAKY-NH2)
[1]
  half-life: 15 min
[2]
  fold change (FC): 15
Rattus norvegicus
  Activity: 150%
[3]
  half-life: 20 min
[4]
  fold change (FC): 11
[5]
  Activity: 21%
[6]
  fold change (FC): 14
[7]
  fold change (FC): 4
[8]
  EC50: 6 nM
[9]
  fold change (FC): 9
[10]
  fold change (FC): 13
[11]
  fold change (FC): 9
[12]
  EC50: 0.15 nM
[13]
  fold change (FC): 18
[14]
  EC50: 26 nM
[15]
  fold change (FC): 4
[16]
  fold change (FC): 48
[17]
  fold change (FC): 11
[18]
  EC50: 2.2 nM
[19]
  fold change (FC): 6
[20]
  EC50: 0.2 nM
[21]
  fold change (FC): 6
[22]
  fold change (FC): 3
[23]
  fold change (FC): 66
[24]
  Kd: 21.6 nM
[25]
  fold change (FC): -2
[26]
  EC50: 30 nM
[27]
  IC50: 6.87 nM
[28]
  fold change (FC): 5
[29]
  IC50: 55.4 nM
[30]
  fold change (FC): -2
[31]
  EC50: 1.1 nM
